Results from ChEMBL document CHEMBL1129483, “Antitumor 2-(aminocarbonyl)-1,2-bis(methylsulfonyl)-1-(2-chloroethyl)- hydrazines” (1996).
“And” between values parts separate entries of the source, which are not always exact repeats. Equal values may be shown once.

Legend:
Assay type in all cases: functional
Mus musculus [1] = experiment: Average percent change in body weight from onset to termination of therapy at dose 10(mg/kg)
How it was run: (§1)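 CD2F1 mice implanted ip with 10^5 L1210 leukemia cells (kept by serial passage in culture and periodic ip passage in donor mice). Drug given ip in 100% DMSO, at most 0.025 mL, once daily for 6 consecutive days starting 24 h after implantation. Groups of 5–10 mice; vehicle-treated tumor-bearing controls. Body weight change is the average percent from onset to termination of therapy, used as a toxicity index.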

Mus musculus [2] = experiment: Average percent change in body weight from onset to termination of therapy at dose 15(mg/kg); how it was run: as §1
Mus musculus [3] = experiment: Average survival time of treated /control mice*100 was determined at a daily dose of 15 mg/kg
How it was run: (§2)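 L1210 leukemia cells kept by serial passage in culture. 10^5 cells given ip to CD2F1 mice. Drug in 100% DMSO given ip once daily for 6 days starting 24 h after implant. 5–10 mice per group, with vehicle-treated controls. %T/C is average survival time of treated mice over controls ×100. 60-day survivors (cures) are excluded from the calculation.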

Mus musculus [4] = experiment: %60 day survivors were determined for the compound as the mouse […] at dose 15 mg/kg
How it was run: (§3)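 L1210 leukemia cells kept by serial passage in culture. 10^5 cells given ip to CD2F1 mice. Drug in 100% DMSO, at most 0.025 mL, given ip once daily for 6 consecutive days starting 24 h after implant. 5–10 mice per group, with vehicle-treated tumor-bearing controls. Value is the percentage of mice alive and symptom-free 60 days after tumor implant.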

Mus musculus [5] = experiment: Average percent change in body weight from onset to termination of therapy at dose 5(mg/kg); how it was run: as §1
Mus musculus [6] = experiment: Average survival time of treated /control mice*100 was determined at a daily dose of 10 mg/kg; how it was run: as §2
Mus musculus [7] = experiment: Average survival time of treated /control mice*100 was determined at a daily dose of 5 mg/kg; how it was run: as §2
Mus musculus [8] = experiment: Average percent change in body weight from onset to termination of therapy at dose 25(mg/kg); how it was run: as §1
Mus musculus [9] = experiment: %60 day survivors were determined for the compound as the mouse […] at dose 75 mg/kg; how it was run: as §3
Mus musculus [10] = experiment: Average survival time of treated /control mice*100 was determined at a daily dose of 20 mg/kg; how it was run: as §2
Mus musculus [11] = experiment: Average percent change in body weight from onset to termination of therapy at dose 50(mg/kg); how it was run: as §1
Mus musculus [12] = experiment: %60 day survivors were determined for the compound as the mouse […] at dose 50 mg/kg; how it was run: as §3
Mus musculus [13] = experiment: %60 day survivors were determined for the compound as the mouse […] at dose 10 mg/kg; how it was run: as §3
Mus musculus [14] = experiment: Average percent change in body weight from onset to termination of therapy at dose 100(mg/kg); how it was run: as §1
Mus musculus [15] = experiment: Average survival time of treated /control mice*100 was determined at a daily dose of 25 mg/kg; how it was run: as §2
Mus musculus [16] = experiment: %60 day survivors were determined for the compound as the mouse […] at dose 25 mg/kg; how it was run: as §3
Mus musculus [17] = experiment: Average percent change in body weight from onset to termination of therapy at dose 20(mg/kg); how it was run: as §1
Mus musculus [18] = experiment: Average percent change in body weight from onset to termination of therapy at dose 75(mg/kg); how it was run: as §1
Mus musculus [19] = experiment: %60 day survivors were determined for the compound as the mouse […] at dose 100 mg/kg; how it was run: as §3
Mus musculus [20] = experiment: Average percent change in body weight from onset to termination of therapy at dose 150(mg/kg); how it was run: as §1
Mus musculus [21] = experiment: Average survival time of treated /control mice*100 was determined at a daily dose of 150 mg/kg; how it was run: as §2
Mus musculus [22] = experiment: %60 day survivors were determined for the compound as the mouse […] at dose 150 mg/kg; how it was run: as §3
Mus musculus [23] = experiment: Average survival time of treated /control mice*100 was determined at a daily dose of 50 mg/kg; how it was run: as §2
Mus musculus [24] = experiment: %60 day survivors were determined for the compound as the mouse […] at dose 5 mg/kg; how it was run: as §3
Mus musculus [25] = experiment: %60 day survivors were determined for the compound as the mouse […] at dose 20 mg/kg; how it was run: as §3
Mus musculus [26] = experiment: Average survival time of treated /control mice*100 was determined at a daily dose of 75 mg/kg; how it was run: as §2
Mus musculus [27] = experiment: Average survival time of treated /control mice*100 was determined at a daily dose of 100 mg/kg; how it was run: as §2

Structure (SMILES) | Change (Mus musculus [1]) | Change (Mus musculus [2]) | T/C (Mus musculus [3]) | Survivors (Mus musculus [4]) | Change (Mus musculus [5]) | T/C (Mus musculus [6]) | T/C (Mus musculus [7]) | Change (Mus musculus [8]) | T/C (Mus musculus [10]) | Change (Mus musculus [11]) | Survivors (Mus musculus [12]) | Survivors (Mus musculus [13]) | Change (Mus musculus [14]) | Change (Mus musculus [17]) | other results
CS(=O)(=O)N(CCCl)N(C(=O)NCCCCl)S(C)(=O)=O | -5.6% | -8.8% | 192% | 20% | -2.8% | 187% | 111% |  |  |  |  |  |  |  | 
CCOC(=O)C(C)NC(=O)N(N(CCCl)S(C)(=O)=O)S(C)(=O)=O (centres undefined) | -1.4% | -0.5% | 185% |  | -2% | 178% | 170% | -2.5% | 227% | -3.3% | 100% | 20% | -2.5% | -1.5% | Survivors (Mus musculus [9]): 80%; T/C (Mus musculus [15]): 239%; Survivors (Mus musculus [16]): 60%; Change (Mus musculus [18]): -2.5%
CCOC(=O)C(Cc1ccccc1)NC(=O)N(N(CCCl)S(C)(=O)=O)S(C)(=O)=O (centres undefined) | -0.5% | -1.9% | 160% |  | -2.5% | 165% | 147% | -0.9% | 174% | -2% | 60% |  | -2% | -1.9% | Survivors (Mus musculus [19]): 100%; Change (Mus musculus [20]): -5%; T/C (Mus musculus [15]): 177%; T/C (Mus musculus [21]): 169%; Survivors (Mus musculus [22]): 20%; T/C (Mus musculus [23]): 225%
C=CCNC(=O)N(N(CCCl)S(C)(=O)=O)S(C)(=O)=O | -2.1% | -2.9% |  | 100% | -1.6% | 394% | 184% |  |  |  |  | 40% |  |  | Survivors (Mus musculus [24]): 20%
CS(=O)(=O)N(CCCl)N(C(=O)NCCCl)S(C)(=O)=O | -4.7% | -4% | 216% | 80% |  |  |  |  | 239% |  |  | 100% |  | -10.4% | Survivors (Mus musculus [25]): 80%
CCOC(=O)CNC(=O)N(N(CCCl)S(C)(=O)=O)S(C)(=O)=O | -1.4% | -0.5% | 202% |  | -1.5% | 202% | 151% | -0.5% |  | -2.5% | 80% | 20% | -4% | -3.7% | Survivors (Mus musculus [9]): 60%; T/C (Mus musculus [10]; 20 mg/kg): 191% and 138%; Survivors (Mus musculus [25]): 20%; T/C (Mus musculus [26]): 119%; Survivors (Mus musculus [16]): 100%; Change (Mus musculus [18]): -1.5%; T/C (Mus musculus [27]): 115%
CNC(=O)N(N(CCCl)S(C)(=O)=O)S(C)(=O)=O [LAROMUSTINE] | -5.6% | -2.1% |  | 100% | 9.9% |  | 234% |  |  |  |  | 100% |  |  | Survivors (Mus musculus [24]): 40%
